The subject of series [1] is Rattus norvegicus. Description: Toxicity in Sprague-Dawley rat assessed as skin rashes at 2000 mg/kg, po measured over 4 hrs. Type of series: organism-based. Particulars: in vivo. In short, it runs like this: (§1)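 Acute oral toxicity run per OECD 425 in adult SD rats (180–220 g). Six animals per group: vehicle control (0.5% CMC-Na, oral), male rats and female rats each dosed orally at 2000 mg/kg. Animals were watched continuously for the first 4 h for behavior, breathing, cutaneous signs (irritation, ulceration, caustic injury, skin rashes), sensory nervous and gastrointestinal effects. Later checks were hourly for 24 h, then every 6 h for 48 h.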

Series [2] can be described thus: Drug level in Sprague-Dawley rat feces at 100 mg/kg, po by UPLC-IT-TOF-MS analysis. Type of series: ADME, organism-based. Particulars: in vivo. In short, it runs like this: (§2)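 Rats (n = 6) housed in metabolic cages received 100.0 mg/kg orally; controls received 0.5% CMC-Na. Plasma, urine and faeces were collected and analyzed by LC-IT-TOF-MS on a C18 column at 30 °C. Gradient 5–100% acetonitrile with 0.05% formic acid over 18 min at 0.2 mL/min; positive and negative ion MS/MS.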

The nature of series [3]: Drug metabolism in Sprague-Dawley rat plasma assessed as (2S,3S,4S,5R,6S)-3,4,5-trihydroxy-6-(5-(1-hydroxyallyl)-5'-(1-hydroxypropyl)-2'-((2S,3R,4S,5S,6R)-3,4,5-trihydroxy-6-(hydroxymethyl)tetrahydro-2H-pyran-2-yloxy)biphenyl-2-yloxy)tetrahydro-2H-pyran-2-carboxylic acid formation at 100 mg/kg, po by UPLC-IT-TOF-MS analysis. The following applies: in vivo. Type of series: ADME, organism-based. In short, it runs like this:
as §2

The nature of series [4]: Drug metabolism in Sprague-Dawley rat plasma assessed as (2S,3S,4S,5R,6S)-6-(5-acryloyl-2'-hydroxy-5'-(1-hydroxyallyl)biphenyl-2-yloxy)-3,4,5-trihydroxytetrahydro-2H-pyran-2-carboxylic acid formation at 100 mg/kg, po by UPLC-IT-TOF-MS analysis. Type of series: ADME, organism-based. The following applies: in vivo. In short, it runs like this:
as §2

In series [5] the test system is Mus musculus. The series can be described thus: Increase in ratio of 5-hydroxyindole-3-acetic acid to 5-hydroxytryptamine level in Kunming mouse hippocampus at 40 mg/kg, po treated for 7 days by HPLC-ECD analysis. Type of series: functional, organism-based. In short, it runs like this:
(§3)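 Male Kunming mice (18–20 g) given vehicle or 40 mg/kg for 7 days, then killed by cervical dislocation. Frontal cortex, hippocampus, striatum, hypothalamus and thalamus dissected on ice, homogenized in ice-cold 0.2 M perchloric acid with 0.1 mM EDTA, centrifuged 15,000 rpm, 20 min, 4 °C. Supernatant analysed by HPLC-ECD at +0.50 V; phosphate/octanesulfonate mobile phase pH 3.0 with 12% methanol. Levels in ng/g, mean ± SEM.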

In series [6] the target is Melatonin receptor type 1A (Homo sapiens, UniProt P48039). Description: Agonist activity at human MT1 receptor expressed in HEK293 cells at 1 mM after 24 hrs by Fluo-8 dye-based calcium assay relative to control. Type of series: functional, cell-based. In short, it runs like this:
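Fluo-8 calcium assay in HEK293 cells stably expressing human MT1 or MT2, seeded 4×10^4/well and incubated 24 h. Compounds tested at 1.00 mM, agomelatine positive control at 3.33 µM; fluorescence at ex 485/em 525 nm. Agonism expressed as mean ± SD, n = 3.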

The subject of series [7] is Mus musculus. Description: Increase in norepinephrine level in Kunming mouse striatum at 40 mg/kg, po treated for 7 days by HPLC-ECD analysis. Type of series: functional, organism-based. In short, it runs like this:
as §3

Series [8] deals with Rattus norvegicus. The series can be described thus: Toxicity in Sprague-Dawley rat assessed as ulceration at 2000 mg/kg, po measured over 4 hrs. Type of series: organism-based. The following applies: in vivo. In short, it runs like this:
as §1

Series [9] in a line: Drug metabolism in Sprague-Dawley rat urine assessed as 2S,3S,4S,5R,6S)-6-(5,5'-diallyl-2'-((2S,3R,4S,5S,6R)-3,4,5-trihydroxy-6-(hydroxymethyl)tetrahydro-2H-pyran-2-yloxy)biphenyl-2-yloxy)-3,4,5-trihydroxytetrahydro-2H-pyran-2-carboxylic acid formation at 100 mg/kg, po by UPLC-IT-TOF-MS analysis. The following applies: in vivo. Type of series: ADME, organism-based. Summed up:
(§4)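 Male/unspecified SD rats (n = 6) housed individually in metabolic cages, dosed orally at 100.0 mg/kg; controls given 0.5% CMC-Na orally. Plasma, urine and faeces collected. LC-IT-TOF-MS on C18 column at 30 °C, formic acid (0.05%) water/acetonitrile gradient 5–100% B over 18 min, 0.2 mL/min; positive and negative ion modes with automatic MS/MS.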

Series [10] relates to Mus musculus. The series can be described thus: Effect on 5-hydroxytryptamine level in Kunming mouse hypothalamus at 40 mg/kg, po treated for 7 days by HPLC-ECD analysis. Type of series: functional, organism-based. In short, it runs like this:
as §3

Series [11] can be described thus: Drug metabolism in Sprague-Dawley rat urine assessed as 2'-hydroxy-5'-(1-hydroxyallyl)-5-propylbiphenyl-2-yl hydrogen sulfate formation at 100 mg/kg, po by UPLC-IT-TOF-MS analysis. Type of series: ADME, organism-based. The following applies: in vivo. In short, it runs like this:
as §4

Series [12] can be described thus: Drug metabolism in Sprague-Dawley rat plasma assessed as (2S,3S,4S,5R,6S)-3,4,5-trihydroxy-6-(5-(1-hydroxyallyl)-5'-(2-hydroxypropyl)-2'-methoxybiphenyl-2-yloxy)tetrahydro-2H-pyran-2-carboxylic acid formation at 100 mg/kg, po by UPLC-IT-TOF-MS analysis. Type of series: ADME, organism-based. Particulars: in vivo. Summed up: as §2
The test system of series [13] is Mus musculus. The series can be described thus: Increase in 4-hydroxy-3-methoxyphenylacetic acid level in Kunming mouse hypothalamus at 40 mg/kg, po treated for 7 days by HPLC-ECD analysis. Type of series: functional, organism-based. In short, it runs like this:
as §3

The nature of series [14]: Toxicity in po dosed Sprague-Dawley rat measured continuously for first 4 hrs followed by measured every hour for next 24 hrs and at 6 hrs intervals for following 48 hrs post dose. The following applies: in vivo. Type of series: organism-based. Summed up:
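Followed OECD 425 in adult SD rats (180–220 g), three groups of six. Vehicle control received 0.5% CMC-Na orally; separate male and female groups received 2000 mg/kg orally. Endpoints observed: behaviour, breathing, cutaneous effects, sensory nervous system responses, gastrointestinal effects and deaths.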

A short description of series [15]: Drug metabolism in Sprague-Dawley rat urine assessed as 5'-acryloyl-2'-hydroxy-5-propionylbiphenyl-2-yl hydrogen sulfate formation at 100 mg/kg, po by UPLC-IT-TOF-MS analysis. Type of series: ADME, organism-based. The following applies: in vivo. In short, it runs like this:
as §4

Series [16] can be described thus: Drug metabolism in Sprague-Dawley rat plasma assessed as 5-allyl-5'-(1-hydroxyallyl)-2'-((2S,3R,4S,5S,6R)-3,4,5-trihydroxy-6-(hydroxymethyl)tetrahydro-2H-pyran-2-yloxy)biphenyl-2-yl hydrogen sulfate formation at 100 mg/kg, po by UPLC-IT-TOF-MS analysis. The following applies: in vivo. Type of series: ADME, organism-based. In short, it runs like this: as §4
Series [17] in a line: Drug metabolism in Sprague-Dawley rat urine assessed as 5,5'-diallylbiphenyl-2,2'-diol formation at 100 mg/kg, po by UPLC-IT-TOF-MS analysis. Type of series: ADME, organism-based. Particulars: in vivo. In short, it runs like this:
as §4

Series [18] relates to Mus musculus. The series can be described thus: Decrease in dopamine level in Kunming mouse hippocampus at 40 mg/kg, po treated for 7 days by HPLC-ECD analysis. Type of series: functional, organism-based. In short, it runs like this: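 Male Kunming mice received vehicle or 40 mg/kg for 7 days, then were killed by cervical dislocation and the brain regions dissected on ice. Tissue was homogenized in ice-cold 0.2 M perchloric acid with 0.1 mM EDTA and centrifuged at 15,000 rpm, 20 min, 4 °C. Supernatant was analyzed by HPLC-ECD (+0.50 V; phosphate/octanesulfonate mobile phase, pH 3.0). Results in ng/g, mean ± SEM.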

The nature of series [19]: Drug metabolism in Sprague-Dawley rat plasma assessed as (2S,3S,4S,5R,6S)-6-(5'-allyl-5-(1-hydroxyallyl)-2'-((2S,3R,4S,5S,6R)-3,4,5-trihydroxy-6-(hydroxymethyl)tetrahydro-2H-pyran-2-yloxy)biphenyl-2-yloxy)-3,4,5-trihydroxytetrahydro-2H-pyran-2-carboxylic acid formation at 100 mg/kg, po by UPLC-IT-TOF-MS analysis. Type of series: ADME, organism-based. Particulars: in vivo. Summed up:
as §2

The source made the active and inactive calls. No cut-off for these calls is given here.

As a reminder, the LD50 is the dose at which mortality reaches 50%. Low readings indicate greater toxicity, high ones lower toxicity.

Chain of Melatonin receptor type 1A (P48039 whole entry): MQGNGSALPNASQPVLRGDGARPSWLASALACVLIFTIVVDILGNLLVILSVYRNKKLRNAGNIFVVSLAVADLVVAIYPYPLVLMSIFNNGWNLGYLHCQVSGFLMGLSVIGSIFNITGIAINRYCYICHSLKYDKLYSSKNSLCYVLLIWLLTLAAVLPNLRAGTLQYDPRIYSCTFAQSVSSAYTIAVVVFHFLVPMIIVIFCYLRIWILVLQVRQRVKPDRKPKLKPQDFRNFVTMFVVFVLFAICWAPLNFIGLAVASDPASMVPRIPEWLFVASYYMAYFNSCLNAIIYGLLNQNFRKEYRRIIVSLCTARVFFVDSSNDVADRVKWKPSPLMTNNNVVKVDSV

Turning to `C=CCc1ccc(O)c(-c2cc(CC=C)ccc2O[C@@H]2O[C@H](CO)[C@@H](O)[C@H](O)[C@H]2O)c1`, the values for the Activity entry (in the series with Rattus norvegicus [1]; in [6]; with Rattus norvegicus [8]) were “Non-Toxic”, 108% and “Non-Toxic”, respectively. Also, the Drug uptake entry in series [2] is reported as “Not Active”. The Drug metabolism result is “Metabolite_Notdetected” in [3]; “Metabolite_Notdetected” in series [4]; “Metabolite_Detected” in series [9]; “Metabolite_Notdetected” in [11]; “Metabolite_Notdetected” in series [12]; “Metabolite_Detected” in series [15]. Moreover, the results for the Drug metabolism entry in [16], in series [17] and in series [19] were “Metabolite_Notdetected”, “Metabolite_Detected” and “Metabolite_Notdetected”, respectively. Also, the result in the series with Mus musculus [5], in the series on Mus musculus [7], in the series with Mus musculus [13] and in the series on Mus musculus [18] was Active. In addition, the outcome with Mus musculus [10] was inactive. Besides, the 50% lethal dose (LD50) at 76 h in series [14] is above 2000 mg/kg.

The record behind these values is ChEMBL document CHEMBL4270555, “Synthesis and biological evaluation of magnolol derivatives as melatonergic receptor agonists with potential use in depression” (Eur J Med Chem, 2018).
